Laboratory results: ChEMBL document CHEMBL4152387, “Discovery of a Potent Grp94 Selective Inhibitor with Anti-Inflammatory Efficacy in a Mouse Model of Ulcerative Colitis” (J Med Chem, 2018)
Activity calls are given as the source filed them. No cut-off for these calls is given here.

How the values were obtained:
Canis lupus familiaris = organism: Canis lupus familiaris; assay: Inhibition of FITC-geldanamycin binding to dog GST-tagged GRP94 N41 deletion mutant (69 to 337 residues) expressed in Escherichia coli BL21star (DE3) at 100 uM after 4 hrs by FP assay relative to control
[1] = Inhibition of FITC-geldanamycin binding to dog GST-tagged GRP94 N41 deletion mutant (69 to 337 residues) expressed in Escherichia coli BL21star (DE3) after 4 hrs by GM-FITC-based FP assay; parameters: species or system Canis lupus familiaris
[2] = molecular target: T1, Heat shock protein HSP 90-alpha (Homo sapiens, UniProt P07900); assay: Inhibition of FITC-geldanamycin binding to human His-tagged HSP90alpha N-terminal domain (1 to 236 residues) expressed in Escherichia coli BL21star (DE3) at 100 uM after 4 hrs by FP assay relative to control
Outline: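 Hsp90αN (15 nM final) with GM-FITC (6 nM final) and compound in HEPES/KCl/MgCl2 buffer pH 7.4 with NP40, DTT, BGG; 4 h at 4 °C in dark; FP at ex 485/em 535 nm; inhibition computed against GM-FITC-only and protein-plus-probe controls; n = 3.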

[3] = Binding affinity to dog His-tagged biotinylated GRP94 N41 deletion mutant (69 to 337 residues) expressed in Escherichia coli BL21star (DE3) by biolayer interferometry; parameters: species or system Canis lupus familiaris
Outline: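 His-tagged Grp94N biotinylated at one molar ratio in PBS pH 7.4, dialysed overnight, loaded at 400 nM on streptavidin biosensors after 10 min prewetting in PBS, 0.05% BSA, 0.01% Tween-20. Four compound concentrations in this buffer tested; binding recorded at 30 °C by biolayer interferometry.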

[4] = molecular target: T1, Heat shock protein HSP 90-alpha; assay: Binding affinity to human His-tagged HSP90alpha N-terminal domain (1 to 236 residues) expressed in Escherichia coli BL21star (DE3) by biolayer interferometry
Outline: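 His-tagged Hsp90N biotinylated in PBS pH 7.4 (one molar ratio), dialysed overnight, immobilized at 400 nM on streptavidin sensors; kinetics buffer PBS, 0.05% BSA, 0.01% Tween-20; four compound concentrations; 30 °C biolayer interferometry.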

Endoplasmin = Endoplasmin (Homo sapiens, UniProt P14625); assay: Inhibition of GRP94 in human PANC1 cells assessed as down-regulation of integrin alpha2 levels after 36 hrs by Western blot analysis; type: cell-based
Outline: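 Panc-1 cells treated 36 h at indicated concentrations; cell surface protein extracted with a membrane-fractionation kit; Western blot for integrin α2 and αL with β-actin loading control, infrared fluorescent secondary detection.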

[5] = molecular target: T1, Heat shock protein HSP 90-alpha; assay: Inhibition of HSP90alpha in human PANC1 cells assessed as up-regulation of Hsp70 at 1 to 5 uM after 36 hrs by Western blot analysis; type: cell-based
Outline: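 Panc-1 cells treated 36 h; total protein lysate with protease/phosphatase inhibitors; equal protein by BCA on SDS-PAGE, PVDF, Western blot for Hsp70 and Akt, β-actin loading control; AT13387 reference.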

Mus musculus [6] = assay: Anti-inflammatory activity in C57BL/6 mouse model of DSS-induced ulcerative colitis assessed reduction in body weight loss at 10 to 30 mg/kg, ip qd co-administrated with DSS measured until day 7 post dose; type: functional, organism-based
Outline: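 Male C57BL/6 mice (20−22 g), n = 8 per group, 3% DSS in drinking water for 7 days with ip qd dosing at 10 or 30 mg/kg; vehicle for normal and disease controls. Body weight, stool consistency and rectal bleeding recorded daily; DAI scored from weight loss, stool consistency and stool blood.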

Mus musculus [7] = assay: Anti-inflammatory activity in C57BL/6 mouse model of DSS-induced ulcerative colitis assessed mortality at 30 mg/kg, ip qd co-administrated with DSS measured on day 7 post dose; type: functional, organism-based
Outline: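 Male C57BL/6 mice (20−22 g), randomized, n = 8 per group; 3% DSS (36−50 KD) in drinking water for 7 days, with compound given ip once daily alongside; normal and disease controls received vehicle. Deaths counted at day 7.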

Mus musculus [8] = assay: Anti-inflammatory activity in C57BL/6 mouse model of DSS-induced ulcerative colitis assessed reduction in TLR2 expression in colonic tissues at 10 to 30 mg/kg, ip qd co-administrated with DSS measured on day 7 post dose; type: functional, organism-based
Outline: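 DSS colitis in male C57BL/6 mice (3% DSS, 7 days, ip qd 10 or 30 mg/kg, vehicle controls); colons flash-frozen at day 7, homogenized in lysis buffer with protease/phosphatase inhibitors. Equal protein by BCA run on SDS-PAGE, PVDF, 1% BSA block, primary antibodies 37 °C 1 h then 4 °C overnight, DyLight 800 secondary, infrared scan; β-actin loading control.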

Mus musculus [9] = assay: Subacute toxicity in C57BL/6 mouse assessed as effect on heart at 30 to 90 mg/kg, ip qd for 2 weeks by hematoxylin and eosin staining analysis; type: organism-based; conditions: in vivo, 336 h
Mus musculus [10] = assay: Subacute toxicity in C57BL/6 mouse assessed as effect on lung at 30 to 90 mg/kg, ip qd for 2 weeks by hematoxylin and eosin staining analysis; type: organism-based; conditions: in vivo, 336 h
Mus musculus [11] = assay: Subacute toxicity in C57BL/6 mouse assessed as effect on liver at 30 to 90 mg/kg, ip qd for 2 weeks by hematoxylin and eosin staining analysis; type: organism-based; conditions: in vivo, 336 h
[12] = molecular target: T1, Heat shock protein HSP 90-alpha; assay: Binding affinity to human His-tagged HSP90alpha N-terminal domain (1 to 236 residues) expressed in Escherichia coli BL21star (DE3) association constant by biolayer interferometry; conditions: read-out: K
Outline: (§1)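 Biotinylated His-tagged N-terminal protein, labelled in PBS pH 7.4 at one molar ratio with excess biotin removed by overnight dialysis, was loaded at 400 nM final onto streptavidin biosensors pre-wetted 10 min in kinetics buffer (PBS, 0.05% BSA, 0.01% Tween-20). Four compound concentrations in kinetics buffer were then tested for binding, with all data collected at 30 °C.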

[13] = molecular target: T1, Heat shock protein HSP 90-alpha; assay: Binding affinity to human His-tagged HSP90alpha N-terminal domain (1 to 236 residues) expressed in Escherichia coli BL21star (DE3) dissociation constant by biolayer interferometry; conditions: read-out: K; outline: as §1

Endoplasmin, sequence (P14625 whole entry): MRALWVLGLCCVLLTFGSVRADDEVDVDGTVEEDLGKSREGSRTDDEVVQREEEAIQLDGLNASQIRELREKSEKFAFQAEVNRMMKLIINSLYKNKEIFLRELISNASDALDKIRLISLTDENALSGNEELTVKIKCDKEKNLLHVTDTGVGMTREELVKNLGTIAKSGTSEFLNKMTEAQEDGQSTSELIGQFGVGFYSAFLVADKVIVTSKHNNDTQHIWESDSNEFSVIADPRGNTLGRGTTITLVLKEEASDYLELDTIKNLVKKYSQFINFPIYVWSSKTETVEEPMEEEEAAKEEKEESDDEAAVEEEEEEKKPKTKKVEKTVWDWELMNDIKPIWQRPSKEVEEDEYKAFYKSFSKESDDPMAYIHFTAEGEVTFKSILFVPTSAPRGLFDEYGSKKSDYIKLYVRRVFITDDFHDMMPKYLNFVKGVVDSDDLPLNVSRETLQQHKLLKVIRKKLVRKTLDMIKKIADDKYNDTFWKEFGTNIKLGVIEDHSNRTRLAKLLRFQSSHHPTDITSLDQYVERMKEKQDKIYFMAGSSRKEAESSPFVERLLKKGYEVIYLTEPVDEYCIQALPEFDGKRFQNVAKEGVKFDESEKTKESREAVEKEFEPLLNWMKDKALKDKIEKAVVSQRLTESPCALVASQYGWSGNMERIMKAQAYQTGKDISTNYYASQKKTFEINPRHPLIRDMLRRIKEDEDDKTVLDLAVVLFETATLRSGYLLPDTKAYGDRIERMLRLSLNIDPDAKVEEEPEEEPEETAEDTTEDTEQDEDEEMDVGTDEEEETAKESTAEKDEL

## CC(C)c1ccc(-c2ccc(N[C@H]3CC[C@H](O)CC3)c(C(N)=O)c2)cc1
Canis lupus familiaris
  inhibition: 100%
[1]
  IC50: 0.002 µM
[2]
  inhibition (INH): Not Active
[3]
  Kd: 0.0196 µM
[4]
  Kd: 20.6 µM
Endoplasmin
  inhibition: Dose-dependent effect
[5]
  inhibition (INH): Not Active
Mus musculus [6]
  Activity: Active
Mus musculus [7]
  Activity: Active
Mus musculus [8]
  Activity: Active
Mus musculus [9]
  Activity: Non-Toxic
Mus musculus [10]
  Activity: Non-Toxic
Mus musculus [11]
  Activity: Non-Toxic
[12]
  kon: 1680 M⁻¹ s⁻¹
[13]
  koff: 0.0345 s⁻¹
